Experimental data: ChEMBL document CHEMBL4831540, “Discovery of Aficamten (CK-274), a Next-Generation Cardiac Myosin Inhibitor for the Treatment of Hypertrophic Cardiomyopathy” (J Med Chem, 2021)

How the values were obtained:
[1] = Ratio of IC50 to IC10 for anti-hypertrophic cardiomyopathy in po dosed Sprague-Dawley rat assessed as reduction in fractional shortening measured upto 24 hrs by echocardiography; format: functional; details: time hrs <=24
Summary of the method: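 Sprague–Dawley rats received single oral doses from 0.5 to 4 mg/kg. LV dimensions and fractional shortening were read by echocardiography at set times over 24 h, with blood drawn at each reading for compound level. Concentrations giving 50% and 10% FS reduction were derived, and their IC50/IC10 ratio was calculated.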

Cytochrome P450 2B6 = target: T1, Cytochrome P450 2B6 (Homo sapiens, UniProt P20813); assay: Induction of CYP2B6 in human hepatocytes assessed as mRNA expression incubated for 3 days by RT-RTPCR analysis; format: ADME, cell-based; details: hepatocyte
T1 sequence (P20813 whole entry): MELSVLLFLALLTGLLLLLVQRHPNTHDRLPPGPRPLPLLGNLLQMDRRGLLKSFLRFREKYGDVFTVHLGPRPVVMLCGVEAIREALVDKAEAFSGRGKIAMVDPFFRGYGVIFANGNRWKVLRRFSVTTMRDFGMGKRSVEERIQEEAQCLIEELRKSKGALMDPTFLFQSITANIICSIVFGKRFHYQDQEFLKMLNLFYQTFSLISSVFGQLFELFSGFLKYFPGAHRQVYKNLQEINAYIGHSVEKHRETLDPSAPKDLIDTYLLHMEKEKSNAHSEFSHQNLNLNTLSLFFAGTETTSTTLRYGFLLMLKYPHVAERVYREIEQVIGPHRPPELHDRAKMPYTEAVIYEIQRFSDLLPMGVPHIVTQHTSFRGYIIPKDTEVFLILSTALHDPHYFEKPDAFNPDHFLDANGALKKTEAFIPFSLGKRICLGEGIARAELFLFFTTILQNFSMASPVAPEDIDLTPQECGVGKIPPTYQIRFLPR
Summary of the method: (§1)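 Cryopreserved plateable human primary hepatocytes from three separate donors were tested at concentrations up to 50 μM. The end point was CYP mRNA level, with induction judged against predetermined cutoff values (2-fold).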

[2] = Half life in human; format: ADME
Rattus norvegicus [3] = assay: Anti-hypertrophic cardiomyopathy in Sprague-Dawley rat assessed as reduction in fractional shortening at 4 mg/kg, po measured upto 24 hrs by echocardiography relative to control; format: functional; parameters: scale not given: the % may be the effect or the level left; details: time hrs <=24
Summary of the method: (§2)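 Normal Sprague–Dawley rats were given single oral doses of 0.5–4 mg/kg. Left ventricular dimensions and fractional shortening were measured by echocardiography at selected time points over 24 h, relative to vehicle treatment.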

Rattus norvegicus [4] = assay: Anti-hypertrophic cardiomyopathy in po dosed Sprague-Dawley rat assessed as reduction in fractional shortening measured upto 24 hrs by echocardiography; format: functional, organism-based; summary of the method: as §2
CYP3A4 = CYP3A4 (Homo sapiens, UniProt P08684); assay: Induction of CYP3A4 in human hepatocytes assessed as mRNA expression incubated for 3 days by RT-RTPCR analysis; format: ADME, cell-based, Hepatocyte; summary of the method: as §1
Sequence of CYP3A4 (P08684 whole entry): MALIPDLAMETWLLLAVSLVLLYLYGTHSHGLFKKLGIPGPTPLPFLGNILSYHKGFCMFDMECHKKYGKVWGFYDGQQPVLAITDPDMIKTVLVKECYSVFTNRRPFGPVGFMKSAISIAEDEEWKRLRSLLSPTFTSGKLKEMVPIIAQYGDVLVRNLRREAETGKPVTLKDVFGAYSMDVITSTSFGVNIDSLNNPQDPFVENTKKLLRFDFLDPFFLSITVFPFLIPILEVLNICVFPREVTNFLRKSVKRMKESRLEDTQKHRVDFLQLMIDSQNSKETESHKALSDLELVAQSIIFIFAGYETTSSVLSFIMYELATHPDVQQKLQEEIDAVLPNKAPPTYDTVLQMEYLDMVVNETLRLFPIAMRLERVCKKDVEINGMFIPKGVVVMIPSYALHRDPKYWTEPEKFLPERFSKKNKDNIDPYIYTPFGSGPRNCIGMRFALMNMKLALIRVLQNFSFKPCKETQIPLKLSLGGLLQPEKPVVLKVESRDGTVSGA

CC(C)n1c(=O)cc(N[C@@H](C)c2ccccc2)[nH]c1=O [MAVACAMTEN]
Ratio [1]: 2.8 | EC50 (Cytochrome P450 2B6): 5100 nM | half-life [2]: 216 h | Activity (Rattus norvegicus [3]): 80% | IC10 (Rattus norvegicus [4]; Rattus norvegicus, Sprague-Dawley, 24 h): 600 nM | IC50 (Rattus norvegicus [4]; time hrs <=24): 1700 nM | EC50 at 3 days (CYP3A4): 2200 nM
